Experimental data pooled from the literature.
Lines come from different studies, so protocols differ.
Target: Mitogen-activated protein kinase 8 (MAPK8, Homo sapiens, UniProt P45983)

CN(C)C1CCN(CC#Cc2nn(C3CCCC3)c3nc(NCc4ccccc4)ncc23)C1 (stereo not shown)  inhibition (enzyme activity; inhibitor; FRET; 0.1 µM): 1%
NS(=O)(=O)c1cc(NC(=O)C2(c3ccccc3Cl)CC2)ccc1Oc1cccc(Cl)c1  remaining binding (cell-free assay; competition with immobilised ligand; 1 µM): 100%
CNCc1ccc(-c2cc(-c3nc(-c4ccc(S(=O)(=O)C(C)C)cc4)cnc3N)on2)cc1  inhibition (enzyme activity; inhibitor; 0.4 µM): 6%
FC(F)c1nc2ccccc2n1-c1nc(N2CCOCC2)nc(N2CCOCC2)n1  remaining activity (enzyme activity; inhibitor; 10 µM): 93%
Cn1c2c(c3ccc(Cl)c(Cl)c31)C(C#N)C1(CCOCC1)NC2=O (stereo not shown)  ΔTm (thermal stability; DSF; 10 µM): -0.1 °C
CCN(CC)CCNC(=O)c1c(C)[nH]c(/C=C2\C(=O)Nc3ccc(F)cc32)c1C  remaining signal (cell-free assay; 0.5 µM): 91.8%
FC(F)(F)Oc1cccc(-c2cnc3ccc(-c4ccncc4)nn23)c1  activity vs control (enzyme activity; inhibitor; radiometric; 5 µM): 90%
CC(=O)C1=C(C)N(c2cccc(C(F)(F)F)c2)C(=O)N[C@@H]1c1ccc(C#N)nc1  remaining binding (cell-free assay; competition with immobilised ligand; 1 µM): 100%
CC(C)(O)[C@H]1CC[C@H](Nc2ccc3ncc(-c4cccc(C(F)(F)F)c4)n3n2)CC1  remaining activity (enzyme activity; inhibitor; 1 µM): 107%
c1ccc(N2CCN(Cc3nc4ccccc4[nH]3)CC2)nc1  remaining binding (binding; competition with immobilised ligand; 1 µM): 100%
O=C(Nc1cnn(-c2csc(C(=O)NC3COC3)c2)c1)Nc1ccccc1Cl  remaining activity (enzyme activity; inhibitor; 5 µM): 57.6%
Cc1ccc(C(=O)NCc2ccsc2)cc1C#Cc1cn(C(C)C)c2ncnc(N)c12  activity vs control (enzyme activity; inhibitor; 1 µM): 103%
CN1CCC2(CC1)NC(=O)c1c(c3ccc(Cl)c(Cl)c3n1C)C2C#N (racemic)  ΔTm (thermal stability; DSF; 10 µM): 0 °C
CC(C)(C)c1nc(-c2cccc(NS(=O)(=O)c3c(F)cccc3F)c2F)c(-c2ccnc(N)n2)s1  remaining activity (enzyme activity; inhibitor; radiometric; 1 µM): 89%
CC/C(=N\NC(=O)NCc1cccc(O)c1)c1ccc(O)c(C)c1O  inhibition (enzyme activity; inhibitor; 0.1 µM): -2.4%
N#CCCc1ccc2c(c1)-c1[nH]c3ccc([N+](=O)[O-])cc3c1CC(=O)N2  remaining signal (cell-free assay; 0.5 µM): 93.1%
COc1cc2ncnc(Nc3ccc(Oc4ccccc4)c(C)c3C)c2cc1OC  inhibition (enzyme activity; inhibitor; 1 µM): 2%
Cc1cc(NC(=O)c2cccc3cc(-c4cccc5[nH]nc(N)c45)ccc23)ccc1F  activity vs control (enzyme activity; inhibitor; 0.1 µM): 103%
CC1=C(C#N)C(c2ccc3c(c2)c(NC(=O)c2ccccc2C)nn3C)C(C#N)=C(C)N1  remaining binding (cell-free assay; competition with immobilised ligand; 1 µM): 88%
Cn1c2c(c3ccc(Cl)c(Cl)c31)C(C#N)C1(CCNCC1)NC2=O (racemic)  ΔTm (thermal stability; DSF; 10 µM): 0.2 °C
Cc1cc(NC(=O)c2cccc(S(F)(F)(F)(F)F)c2)cc(-n2ccn3nc(-c4cccnc4)cc23)c1  remaining binding (cell-free assay; competition with immobilised ligand; 1 µM): 55.9%
Oc1cccc(-c2nc(N3CCOCC3)c3oc4ncccc4c3n2)c1  remaining activity (enzyme activity; inhibitor; 10 µM): 102%
COc1cc(Nc2cnc(C#N)c(O[C@H](C)CN(C)C)n2)ncc1-c1cnn(C)c1  remaining activity (enzyme activity; inhibitor; radiometric; 1 µM): 104%
C=CC(=O)Nc1cc(Nc2nccc(Nc3cc(Cl)c(F)cc3C(C)(C)O)n2)c(OC)cc1N1CC[C@@H](N(C)C)C1  inhibition (enzyme activity; inhibitor; 1 µM): -3%
Cc1ccc(NC(=O)c2ccc(C)c(C(F)(F)F)c2)cc1C#Cc1nn(C2CCC(O)CC2)c2ncnc(N)c12 (stereo not shown)  remaining signal (cell-free assay; 10 µM): 35%
CCS(=O)(=O)c1cc2cc(C[C@](O)(CC(C)(C)c3ccc(F)cc3C(N)=O)C(F)(F)F)[nH]c2cn1  remaining binding (cell-free assay; competition with immobilised ligand; 1 µM): 100%
COc1cc(-c2cc(-c3ccc(N4CCNCC4)cc3)cnc2C)cc(OC)c1OC  inhibition (enzyme activity; inhibitor; 1 µM): 2%
CO[C@@H](C)c1c(Nc2ccc([C@@H](N(C)C(=O)C3CCS(=O)(=O)CC3)C(F)(F)F)cc2)cnc2cc(Cl)nn12  remaining binding (cell-free assay; competition with immobilised ligand; 1 µM): 69%
CCC1(CC)NC(=O)c2c(c3ccc(Cl)c(Cl)c3n2C)C1C#N (stereo not shown)  ΔTm (thermal stability; DSF; 10 µM): 0.3 °C
Nc1nc(Nc2ccccc2)sc1C(=O)c1c(F)cccc1F  remaining activity (enzyme activity; inhibitor; 10 µM): 75%
O=C(Nc1ccc(Oc2ccc(F)cc2)cc1)N1CCc2ncccc2[C@H]1c1ccc(F)cc1  remaining binding (cell-free assay; competition with immobilised ligand; 1 µM): 91%
Cn1c2c(c3ccc(Cl)c(Cl)c31)C(C#N)C(C)(C)NC2=O (stereo not shown)  ΔTm (thermal stability; DSF; 10 µM): 1.3 °C
CC(C)(C)C(=O)c1sc(NC2CCCCC2)nc1N  remaining activity (enzyme activity; inhibitor; 10 µM): 98%
O=C1Nc2ccc(Cl)cc2C1=Cc1cc(Cl)c(O)c(Cl)c1  remaining signal (cell-free assay; 0.5 µM): 82.8%
